Hits are enriched below; roughly 1.8% of the tested compounds scored in any of these assays.
PPC-1+TRAIL kill = PPC-1 cancer cell killing with TRAIL present; cell killing (% activity), % at 4 µM or 5 µM; 220,000 tested, 0.41% active; PPC-1 cells + TRAIL, ATPLite viability luminescence;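 active = cell killing above 50% in the first pass at 4 µM, then a duplicate retest at 5 µM averaging 50% or more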;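 also: plate controls were cells with TRAIL plus DMSO for no effect and medium-only wells lacking cells for full effect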
STAT3 act = activators of IL-6 induced STAT3 signaling; U3A cells, IL-6 STAT3-luciferase reporter, luminescence; 100% = signal with IL-6 EC80 alone; activation (% of control), % at 5.6 µM; 190,000 tested, 0.91% active; AID 871;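 active = activation above the screen-wide mean of compound activation plus 3 SD, cut at about 130% in these data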;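 also: 0% = background luminescence of wells with medium and substrate only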
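Test system: Human STAT1-deficient U3A cells with stable STAT3-luciferase reporter | Also added: Interleukin-6, 33 ng/mL | Timing: Compound pre-incubation 1 h before IL-6, then 6 h stimulation at 37 °C | Technique: Luciferase reporter luminescence | Read-out: Percent of IL-6-only median luminescence | Benchmarks: IL-6-only wells as 100% reference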
C8 TRAIL sens = sensitizes caspase-8 expressing cells to TRAIL. inhibition (viability loss, TRAIL sensitization), % at 10 µM. AID 624354. NB7+C8 cells + TRAIL, ATPlite viability luminescence. 360,000 tested, 1% active;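 active = compounds causing at least 50% loss of cell viability in the single-dose screen, relative to plate controls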
STAT1 inh = STAT1 signaling inhibition | NIH 3T3 STAT1-luciferase reporter, IFN-gamma, luminescence | inhibition, % at 5.5 µM | 200,000 tested, 0.35% active;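 active = inhibition above a set limit, the mean inhibition across all tested compounds plus 3 SD, cut at about 34% in these data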;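 also: 0% = IFN-gamma with DMSO and 100% = IFN-gamma with 300 µM nifuroxazide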
STAT3 blocker = STAT3 signaling inhibition. U3A cells, IL-6 STAT3-luciferase reporter, luminescence; host cell line lacks STAT1. inhibition, % at 5.5 µM. 190,000 tested, 0.89% active. AID 862;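 active = inhibition above the mean inhibition across all screened compounds plus 3 SD, cut at about 44% in these data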;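 also: 0% = DMSO only wells and 100% = 100 µM nifuroxazide control wells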
* marks the source's active call; other numbers are inactive results; . = no result given; ! = a repeat was not active.

SMILES	PPC-1+TRAIL kill	STAT3 act	C8 TRAIL sens	STAT1 inh	STAT3 blocker
O=C(Cn1ncc(Cl)c(Cl)c1=O)c1ccc(Cl)cc1	10	101	95*	13	2
O=C(Nc1ccc(NC(=O)C2CC2)cn1)c1ccccc1	.	.	50*	.	.
COc1ccc(C)cc1N1CC(C(=O)OCc2nc(N)nc(Nc3ccccc3C)n2)CC1=O (stereo not given)	.	.	-6	.	.
CC(C)Cc1nc2oc3c(Cl)ncnc3c2c2c1CCCC2	3	.	67*	.	.
O=C1CC(c2ccc3c(c2)OCCO3)Oc2ccccc21 (stereo not given)	.	.	2	.	.
Cc1ccc2oc(NC3=NC4(CCCC4)C4=C(CCCC4=O)N3)nc2c1	.	.	-2	.	.
O=C1c2cc(F)ccc2-n2c1nc1ccccc1c2=O	.	.	55*	.	.
Cc1ccc2c(c1)C(O)(c1c(C)[nH]c3ccccc13)C(=O)N2 (stereo not given)	9	134*	7	3	-39
Nc1nc(N)c2cc(Sc3ccc(Cl)cc3)ccc2n1	.	.	73*	.	.
CCOC(=O)c1c(C)[nH]c(C(C)=NNC(=O)Cn2nc(C)cc2C)c1C	.	.	9	.	.
CCc1ccc(C2=NNC(=Nc3cccc(S(=O)(=O)N(C)C)c3)SC2)cc1	2	97	71*	-12	7
CCOc1ccc(/C=C2\CCc3ccccc3C2=O)cc1	35	.	77*	.	.
CC(=O)Oc1ccccc1/C=C/c1nc2ccccc2c(=O)o1	.	.	82*	.	.
COc1ccc(NC(=O)c2c(Cl)n(C)c3ccccc23)cc1	14	144*	34	-21	-36
CCOc1cc(C(=O)O/N=C(\N)c2ccccn2)cc(OCC)c1OCC	.	.	61*	.	.
Cc1ccc2nc(SCC(=O)NCCCN3CCCC3=O)[nH]c2c1	.	.	-9	.	.
O=C(NNC1=NS(=O)(=O)c2ccccc21)c1ccc([N+](=O)[O-])cc1	.	.	61*	.	.
CC(=NNc1nc2ccccc2s1)c1ncccn1	.	.	23	.	.
Cc1ccc(-c2ccc(/C=N/NC(N)=S)o2)cc1	-9	.	10	.	.
CCCCCCCNC(=O)C1(CC2CC(c3ccc(Cl)cc3)=NO2)CCNCC1 (stereo not given)	.	.	71*	.	.
OCCNc1ncnc2c1ncn2[C@H]1CN(Cc2ccc3c(c2)OCO3)C[C@@H](CO)O1	.	.	3	.	.
CCN1/C(=C/c2cccc[n+]2C)Sc2ccc(OC)cc21	.	.	54*	.	.
NC(=O)c1ccc(-c2noc(-c3cccc(Cl)c3)n2)cc1	.	.	-4	.	.
COc1ccc(CCC(=O)N2CCN(S(=O)(=O)c3ccc(OC(F)(F)F)cc3)CC2)cc1	.	.	-3	.	.
COc1ccccc1N1CCN(C(=O)c2cc(S(=O)(=O)N3CCOCC3)ccc2C)CC1	.	.	11	.	.
SMILES	PPC-1+TRAIL kill	STAT3 act	C8 TRAIL sens	STAT1 inh	STAT3 blocker
O=C1C(=Cc2cccc(Cl)c2)CCc2ccccc21	.	.	9	.	.
Cc1nn(-c2ccccc2)c(C)c1/C=N/NC(=O)c1cc(-c2ccc(Cl)s2)[nH]n1	-24	105	46*	-3	2
CCc1ccc(S(=O)(=O)/N=C2\C=CC(=O)c3ccccc32)cc1	12	145*	.	3	-50
COc1cc(/C=N\NC(=O)C(C)(C)O)ccc1OC/C=C/c1ccccc1	.	.	-3	.	.
Cc1ccc(NCc2nc3ccccc3n2C)c(C)c1	.	.	83*	.	.
Cc1ccc(C(=O)Oc2ccc(C(=O)COC(=O)c3cnccn3)cc2)cc1	1	108	51*	-5	-5
COc1ccc(-c2nnc3ccc(SCC(=O)Nc4nccs4)nn23)cc1OC	-22	99	-2	-1	3
COc1ccc(C(=O)NCCNc2nc3cc(C)cc(C)c3cc2C#N)nc1	.	.	-11	.	.
CC(C)c1ccc2c(c1)CCC1C(C)(CN)CCCC21C (stereo not given)	39	.	22	.	.
Cc1cccc(-c2noc(-c3ccc4c(c3)OCO4)n2)c1	34	43	61*	16	69*
CCOc1ccc(/C=C/C(=O)Nc2cccc(C(C)=O)c2)cc1	21	95	55*	-40	9
CCC(NC(=O)c1ccncc1)c1ccccc1 (stereo not given)	.	.	-1	.	.
O=C(COc1ccccc1C(=O)c1cnn(-c2ccccc2)c1)Nc1ccccc1	47	102	60*	-22	-8
NC(=O)/C=C/C(=O)Nc1ccc(Cl)cc1	13	116	-4	0	-17
COc1cc(SC)ccc1C(=O)NNC(=O)c1cc(C)oc1C	.	.	69*	.	.
O=C(C[C@H]1C[C@H](C(=O)N2CCCCC2)[C@@]2(CCc3ccccc3)c3[nH]c4ccc(Cl)cc4c3CCN2C1=O)NCCC1=CCCCC1	.	.	55*	.	.
N/C(=N\OC(=O)c1ccccc1[N+](=O)[O-])c1ccccn1	.	94	26	6	18
COC(=O)C1(C(=O)OC)c2ccccc2CN(S(=O)(=O)c2ccc(C)cc2)C1CC(C)=O (stereo not given)	.	.	-4	.	.
CC(C)N(C(=S)Nc1ccc(S(=O)(=O)N2CCOCC2)cc1)c1ccccc1	.	.	12	.	.
C/C(=N/N=C/c1ccc(N(C)C)cc1)c1ccccc1	18	100	56*	-37	0
O=C(Oc1cccc(/C=N/NC(=O)c2ccccn2)c1)c1ccc([N+](=O)[O-])cc1	.	.	68*	.	.
COc1ccc(/C=N/Nc2nc3ccccc3[nH]2)cc1OC	-16	98	7	-2	0
Cc1c(C)c2ccc(OCC(=O)N3CC[C@@]4(O)CCCC[C@H]4C3)c(C)c2oc1=O	.	.	-7	.	.
CCCS(=O)(=O)NC(=O)C1(C)CCCN(C(=O)C(C)(C)Oc2ccc(Cl)cc2)C1 (stereo not given)	.	.	1	.	.
CCOC(=O)Nc1ccc2c(CNC(C)c3ccccc3OC)cc(=O)oc2c1 (stereo not given)	.	.	5	.	.
CSc1ccc(Cn2c(C)c(C(=O)NCc3ccc(F)cc3)sc2=O)cc1	.	.	-13	.	.
